The source of these data is ChEMBL document CHEMBL4152188, “Design, synthesis and biological evaluation of C(4) substituted monobactams as antibacterial agents against multidrug-resistant Gram-negative bacteria” (Eur J Med Chem, 2018).

Molecules are shown by their SMILES. Values after ≈ are worked out from the molar mass of the structure shown.

By MIC is commonly meant the lowest concentration found to suppress growth.

Common to all, as to format: functional
The subject of test [1] is Escherichia coli. The test can be described thus: Antibacterial activity against extended-spectrum beta-lactamase producing Escherichia coli isolate 212648 after 18 hrs by CLSI broth microdilution method. The conditions noted are these: isolate 212648, 18 h. For orientation: Broth dilution looks for growth in wells or tubes with falling amounts of substance.
Test [2] has as its system Escherichia coli. As to the kind of experiment: Antibacterial activity against Escherichia coli isolate 210737 after 18 hrs by CLSI broth microdilution method. As to conditions: isolate 210737, 18 h.
For test [3], the system named is Escherichia coli. As to the kind of experiment: Antibacterial activity against extended-spectrum beta-lactamase producing Escherichia coli isolate 208687 after 18 hrs by CLSI broth microdilution method. As to conditions: isolate 208687, 18 h.
Test [4] relates to Escherichia coli. The test can be described thus: Antibacterial activity against extended-spectrum beta-lactamase producing Escherichia coli isolate 209285 after 18 hrs by CLSI broth microdilution method. As to conditions: isolate 209285, 18 h.
In test [5] the test system is Escherichia coli. As to the kind of experiment: Antibacterial activity against extended-spectrum beta-lactamase producing Escherichia coli isolate 106342 after 18 hrs by CLSI broth microdilution method. As to conditions: isolate 106342, 18 h.
Test [6] has as its system Klebsiella pneumoniae. The test can be described thus: Antibacterial activity against KPC-2 producing Klebsiella pneumoniae isolate 212232 after 18 hrs by CLSI broth microdilution method. The conditions noted are these: isolate 212232, 18 h.
Test [7] relates to Klebsiella pneumoniae. The test can be described thus: Antibacterial activity against KPC-2 producing Klebsiella pneumoniae isolate 212229 after 18 hrs by CLSI broth microdilution method. As to conditions: isolate 212229, 18 h.
The subject of test [8] is Pseudomonas aeruginosa. As to the kind of experiment: Antibacterial activity against IMP-4 producing Pseudomonas aeruginosa isolate 209471 after 18 hrs by CLSI broth microdilution method. As to conditions: isolate 209471, 18 h.
The test system of test [9] is Pseudomonas aeruginosa. The test can be described thus: Antibacterial activity against IMP-4 producing Pseudomonas aeruginosa isolate 208247 after 18 hrs by CLSI broth microdilution method. As to conditions: isolate 208247, 18 h.
Test [10] relates to Escherichia coli. The test can be described thus: Antibacterial activity against extended-spectrum beta-lactamase producing Escherichia coli isolate 208687 after 18 hrs in presence of BPL by CLSI broth microdilution method. As to conditions: isolate 208687, 18 h. The method in brief:
(§1)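 CLSI broth microdilution against clinical isolates (ESBL E. coli, KPC-2 MDR K. pneumoniae, IMP-4 MDR P. aeruginosa; five per species). Iron limitation: Mueller-Hinton broth supplemented with 16 mg/liter 2,2'-bipyridyl to complex iron and induce iron uptake systems. Read-out: MIC.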

In test [11] the test system is Escherichia coli. The test can be described thus: Antibacterial activity against Escherichia coli isolate 210737 after 18 hrs in presence of BPL by CLSI broth microdilution method. As to conditions: isolate 210737, 18 h. The method in brief:
as §1

The subject of test [12] is Escherichia coli. As to the kind of experiment: Antibacterial activity against extended-spectrum beta-lactamase producing Escherichia coli isolate 212648 after 18 hrs in presence of BPL by CLSI broth microdilution method. As to conditions: isolate 212648, 18 h. A digest of the protocol:
as §1

The subject of test [13] is Escherichia coli. As to the kind of experiment: Antibacterial activity against extended-spectrum beta-lactamase producing Escherichia coli isolate 209285 after 18 hrs in presence of BPL by CLSI broth microdilution method. The conditions noted are these: isolate 209285, 18 h. The method in brief:
as §1

Test [14] deals with Escherichia coli. As to the kind of experiment: Antibacterial activity against extended-spectrum beta-lactamase producing Escherichia coli isolate 106342 after 18 hrs in presence of BPL by CLSI broth microdilution method. As to conditions: isolate 106342, 18 h. The method in brief: as §1
In test [15] the test system is Klebsiella pneumoniae. The test can be described thus: Antibacterial activity against KPC-2 producing Klebsiella pneumoniae isolate 212423 after 18 hrs by CLSI broth microdilution method. The conditions noted are these: isolate 212423, 18 h.
Test [16] relates to Klebsiella pneumoniae. The test can be described thus: Antibacterial activity against KPC-2 producing Klebsiella pneumoniae isolate 212423 after 18 hrs in presence of BPL by CLSI broth microdilution method. As to conditions: isolate 212423, 18 h. A digest of the protocol: as §1
Test [17] has as its system Klebsiella pneumoniae. As to the kind of experiment: Selectivity index, ratio of MIC for against KPC-2 producing Klebsiella pneumoniae isolate 212423 to MIC for against KPC-2 producing Klebsiella pneumoniae isolate 212423 in presence of BPL.
The subject of test [18] is Klebsiella pneumoniae. As to the kind of experiment: Antibacterial activity against KPC-2 producing Klebsiella pneumoniae isolate 209632 after 18 hrs by CLSI broth microdilution method. The conditions noted are these: isolate 209632, 18 h.
For test [19], the system named is Klebsiella pneumoniae. The test can be described thus: Antibacterial activity against KPC-2 producing Klebsiella pneumoniae isolate 209632 after 18 hrs in presence of BPL by CLSI broth microdilution method. As to conditions: isolate 209632, 18 h. A digest of the protocol:
as §1

Test [20] has as its system Klebsiella pneumoniae. As to the kind of experiment: Selectivity index, ratio of MIC for against KPC-2 producing Klebsiella pneumoniae isolate 209632 to MIC for against KPC-2 producing Klebsiella pneumoniae isolate 209632 in presence of BPL.
The subject of test [21] is Klebsiella pneumoniae. The test can be described thus: Antibacterial activity against KPC-2 producing Klebsiella pneumoniae isolate 209735 after 18 hrs by CLSI broth microdilution method. As to conditions: isolate 209735, 18 h.
The test system of test [22] is Klebsiella pneumoniae. The test can be described thus: Antibacterial activity against KPC-2 producing Klebsiella pneumoniae isolate 209735 after 18 hrs in presence of BPL by CLSI broth microdilution method. As to conditions: isolate 209735, 18 h. The method in brief:
as §1

Test [23] relates to Klebsiella pneumoniae. The test can be described thus: Selectivity index, ratio of MIC for against KPC-2 producing Klebsiella pneumoniae isolate 209735 to MIC for against KPC-2 producing Klebsiella pneumoniae isolate 209735 in presence of BPL.
Test [24] has as its system Klebsiella pneumoniae. The test can be described thus: Antibacterial activity against KPC-2 producing Klebsiella pneumoniae isolate 212232 after 18 hrs in presence of BPL by CLSI broth microdilution method. As to conditions: isolate 212232, 18 h. A digest of the protocol: as §1
In test [25] the test system is Klebsiella pneumoniae. As to the kind of experiment: Selectivity index, ratio of MIC for against KPC-2 producing Klebsiella pneumoniae isolate 212232 to MIC for against KPC-2 producing Klebsiella pneumoniae isolate 212232 in presence of BPL.
The test system of test [26] is Klebsiella pneumoniae. The test can be described thus: Antibacterial activity against KPC-2 producing Klebsiella pneumoniae isolate 212229 after 18 hrs in presence of BPL by CLSI broth microdilution method. The conditions noted are these: isolate 212229, 18 h. The method in brief:
as §1

The subject of test [27] is Klebsiella pneumoniae. As to the kind of experiment: Selectivity index, ratio of MIC for against KPC-2 producing Klebsiella pneumoniae isolate 212229 to MIC for against KPC-2 producing Klebsiella pneumoniae isolate 212229 in presence of BPL.
The subject of test [28] is Pseudomonas aeruginosa. The test can be described thus: Antibacterial activity against IMP-4 producing Pseudomonas aeruginosa isolate 212886 after 18 hrs by CLSI broth microdilution method. As to conditions: isolate 212886, 18 h.
Test [29] has as its system Pseudomonas aeruginosa. As to the kind of experiment: Antibacterial activity against IMP-4 producing Pseudomonas aeruginosa isolate 212886 after 18 hrs in presence of BPL by CLSI broth microdilution method. As to conditions: isolate 212886, 18 h. A digest of the protocol: as §1
The subject of test [30] is Pseudomonas aeruginosa. As to the kind of experiment: Antibacterial activity against IMP-4 producing Pseudomonas aeruginosa isolate 209471 after 18 hrs in presence of BPL by CLSI broth microdilution method. As to conditions: isolate 209471, 18 h. The method in brief: as §1
For test [31], the system named is Pseudomonas aeruginosa. As to the kind of experiment: Antibacterial activity against IMP-4 producing Pseudomonas aeruginosa isolate 208247 after 18 hrs in presence of BPL by CLSI broth microdilution method. The conditions noted are these: isolate 208247, 18 h. The method in brief: as §1
The test system of test [32] is Pseudomonas aeruginosa. As to the kind of experiment: Antibacterial activity against IMP-4 producing Pseudomonas aeruginosa isolate 209321 after 18 hrs by CLSI broth microdilution method. The conditions noted are these: isolate 209321, 18 h.
The subject of test [33] is Pseudomonas aeruginosa. The test can be described thus: Antibacterial activity against IMP-4 producing Pseudomonas aeruginosa isolate 209321 after 18 hrs in presence of BPL by CLSI broth microdilution method. The conditions noted are these: isolate 209321, 18 h. A digest of the protocol:
as §1

Test [34] deals with Pseudomonas aeruginosa. The test can be described thus: Antibacterial activity against IMP-4 producing Pseudomonas aeruginosa isolate 207272 after 18 hrs by CLSI broth microdilution method. As to conditions: isolate 207272, 18 h.
Test [35] has as its system Pseudomonas aeruginosa. As to the kind of experiment: Antibacterial activity against IMP-4 producing Pseudomonas aeruginosa isolate 207272 after 18 hrs in presence of BPL by CLSI broth microdilution method. As to conditions: isolate 207272, 18 h. The method in brief: as §1

For the compound `C[C@@H](O)[C@H]1C(=O)N2C(C(=O)O)=C(S[C@@H]3CN[C@H](C(=O)N(C)C)C3)[C@H](C)[C@H]12` [MEROPENEM], the MIC against Escherichia coli [1] is 8 µg/mL (≈ 20.9 µM); in the test on Escherichia coli [2] it was 0.125 µg/mL (≈ 0.326 µM); in the test on Escherichia coli [3] it was 0.125 µg/mL (≈ 0.326 µM); in the test with Escherichia coli [4], 1 µg/mL (≈ 2.61 µM); in the test with Escherichia coli [5], 8 µg/mL (≈ 20.9 µM); against Klebsiella pneumoniae [6], > 64 µg/mL. The MIC is > 64 µg/mL in the test with Klebsiella pneumoniae [7], 32 µg/mL (≈ 83.4 µM) with Pseudomonas aeruginosa [8] and 32 µg/mL (≈ 83.4 µM) with Pseudomonas aeruginosa [9].

As to `CC(C)C(O/N=C(\C(=O)NC1C(=O)N(S(=O)(=O)O)C1(CF)CF)c1csc(N)n1)c1cc(=O)c(O)cn1O` (centres undefined), the MIC with Escherichia coli [1], against Escherichia coli [2], in the test with Escherichia coli [3], in the test on Escherichia coli [10], in the test on Escherichia coli [11] and in the test with Escherichia coli [12] was > 64 µg/mL each time. For the same compound, the MIC with Escherichia coli [4], in the test with Escherichia coli [13], against Escherichia coli [5], in the test on Escherichia coli [14], in the test on Klebsiella pneumoniae [15] and in the test with Klebsiella pneumoniae [16] was > 64 µg/mL each time. Besides, the MIC in the test on Klebsiella pneumoniae [18] is > 64 µg/mL; in the test on Klebsiella pneumoniae [19], > 64 µg/mL; with Klebsiella pneumoniae [21], > 64 µg/mL; in the test with Klebsiella pneumoniae [22], > 64 µg/mL; in the test on Klebsiella pneumoniae [6], 32 µg/mL (≈ 55.1 µM); in the test on Klebsiella pneumoniae [24], 4 µg/mL. Moreover, the minimal inhibitory concentration (MIC) in the test with Klebsiella pneumoniae [7], with Klebsiella pneumoniae [26], in the test on Pseudomonas aeruginosa [28], with Pseudomonas aeruginosa [29], with Pseudomonas aeruginosa [8] and in the test on Pseudomonas aeruginosa [30] was > 64 µg/mL throughout. For the same compound, the MIC against Pseudomonas aeruginosa [9] was > 64 µg/mL; in the test on Pseudomonas aeruginosa [31] it was 64 µg/mL; against Pseudomonas aeruginosa [32], > 64 µg/mL; in the test with Pseudomonas aeruginosa [33] it was > 64 µg/mL; with Pseudomonas aeruginosa [34], > 64 µg/mL; with Pseudomonas aeruginosa [35], > 64 µg/mL. Further, the “Selectivity Index” value in the test with Klebsiella pneumoniae [17], in the test on Klebsiella pneumoniae [20], with Klebsiella pneumoniae [23], in the test on Klebsiella pneumoniae [25] and with Klebsiella pneumoniae [27] was 8 in each case.
